Measured values: ChEMBL document CHEMBL4130403, “Thermoactinoamide A, an Antibiotic Lipophilic Cyclopeptide from the Icelandic Thermophilic Bacterium Thermoactinomyces vulgaris” (2017)
In brackets after ≈: the same amount, converted by molar mass. Activity calls are given as the source filed them. The rule behind the calls is not given here.

Experiments:
Escherichia coli [1] = test: Antibacterial activity against Escherichia coli ATCC 8739 measured after overnight incubation; format: functional
In short: (§1)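 Liquid growth inhibition in 96-well microplates. Each strain was precultured overnight in Luria Bertoni at 37 °C with stirring, then diluted to 0.03 OD at 620 nm. 200 μL of this suspension was added to wells holding 2-fold serial dilutions of peptide. Plates were incubated overnight at 34 °C with shaking at 450 rpm and read at 620 nm. MIC, run in triplicate, is the lowest concentration giving complete growth inhibition.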

Klebsiella pneumoniae [2] = test: Antibacterial activity against Klebsiella pneumoniae ATCC 11296 measured after overnight incubation; format: functional, Klebsiella pneumoniae subsp. ozaenae; in short: as §1
Klebsiella pneumoniae [3] = test: Antibacterial activity against Klebsiella pneumoniae ATCC 11296 up to 140 uM measured after overnight incubation; format: functional, organism-based; conditions: Klebsiella pneumoniae subsp. ozaenae; in short: as §1
Staphylococcus aureus = test: Antibacterial activity against Staphylococcus aureus ATCC 6538 measured after overnight incubation; format: functional; in short: as §1
Enterococcus faecalis [4] = test: Antibacterial activity against Enterococcus faecalis ATCC 29212 up to 140 uM measured after overnight incubation; format: functional, organism-based; in short: as §1
Bacillus cereus [5] = test: Antibacterial activity against Bacillus cereus ATCC 14579 up to 140 uM measured after overnight incubation; format: functional, organism-based; in short: as §1
Escherichia coli [6] = test: Antibacterial activity against Escherichia coli ATCC 8739 up to 140 uM measured after overnight incubation; format: functional, organism-based; in short: as §1
Pseudomonas aeruginosa [7] = test: Antibacterial activity against Pseudomonas aeruginosa ATCC 13388 up to 140 uM measured after overnight incubation; format: functional, organism-based; in short: as §1
Enterococcus faecalis [8] = test: Antibacterial activity against Enterococcus faecalis ATCC 29212 measured after overnight incubation; format: functional; in short: as §1
Bacillus cereus [9] = test: Antibacterial activity against Bacillus cereus ATCC 14579 measured after overnight incubation; format: functional, organism-based
In short: (§2)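 Broth microdilution (liquid growth inhibition) in 96-well plates. Overnight Luria Bertoni preculture from one colony at 37 °C with stirring, adjusted to OD620 0.03; 200 μL suspension added to 2-fold serial dilutions of peptide. Plates incubated overnight at 34 °C with shaking (450 rpm), read at OD620. MIC = lowest concentration giving complete growth inhibition; triplicate; gentamicin positive control.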

Pseudomonas aeruginosa [10] = test: Antibacterial activity against Pseudomonas aeruginosa ATCC 13388 measured after overnight incubation; format: functional, organism-based; in short: as §2

`O=C(N[C@H](CO)[C@H](O)c1ccc([N+](=O)[O-])cc1)C(Cl)Cl` [CHLORAMPHENICOL] was tested, and the MIC (Escherichia coli [1]) was 19.3 µM (≈ 6.24 µg/mL) and the MIC (Klebsiella pneumoniae [2]) was 3.17 µM (≈ 1.02 µg/mL).

`CC[C@H](C)[C@H]1NC(=O)[C@H](CC(C)C)NC(=O)[C@@H](CC(C)C)NC(=O)[C@H](CC(C)C)NC(=O)[C@H](C(C)C)NC(=O)[C@@H](Cc2ccc(O)cc2)NC1=O` was tested, and the Activity (Klebsiella pneumoniae [3]) was “inactive”, the MIC (Staphylococcus aureus) was 35 µM (≈ 25 µg/mL) and the Activity (Enterococcus faecalis [4]) was “inactive”. The Activity (Bacillus cereus [5]) was “inactive”, the Activity (Escherichia coli [6]) was “inactive” and the Activity (Pseudomonas aeruginosa [7]) was “inactive”.

`CC1(C)S[C@@H]2[C@H](NC(=O)[C@H](N)c3ccccc3)C(=O)N2[C@H]1C(=O)O` [AMPICILLIN] gave an MIC (Staphylococcus aureus) of 0.11 µM (≈ 0.0384 µg/mL) and an MIC (Enterococcus faecalis [8]) of 4.59 µM (≈ 1.6 µg/mL).

In the case of GENTAMICIN, the MIC (Bacillus cereus [9]) is reported as 17.2 µM and the MIC (Pseudomonas aeruginosa [10]) is reported as 10.5 µM.
